Source: the EternaBench riboswitch data

System: MS2 coat protein
Assay: apparent Kd, MS2 coat protein; higher = weaker binding; RNA-MaP array
Procedure, shortened: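 Apparent Kd was taken as the median of binding curves fitted cluster by cluster. The designed RNAs were made by transcription of sequenced DNA templates on an Illumina sequencing chip and exposed to fluorescently labeled MS2 coat protein (1.5 nM to 3 μM) at room temperature, with or without input ligand, for 0.8–1.5 h at the lowest and 10–20 min at the highest concentrations. Any design measured on fewer than 10 clusters was left out.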

[1] = designed as: ON switch for flavin mononucleotide, no ligand
[2] = ligand present: flavin mononucleotide, designed as: ON switch for flavin mononucleotide
[3] = designed as: OFF switch for flavin mononucleotide, no ligand
[4] = ligand present: flavin mononucleotide, designed as: OFF switch for flavin mononucleotide

Row | Sequence | apparent Kd [1] [nM] | apparent Kd [2] [nM] | apparent Kd [3] [nM] | apparent Kd [4] [nM] | other results
1 | AUGGACCCAAAGAAGGAGAUCUGGACGACCCAUCUAGGAUAUUUGGCGCGCCCAUCCACCUGCACAUGAGGAUCACCCAUGUCG | 11.9 | 9.55 | – | – | –
2 | GACACCCAAGGAUAUCAAUGAAUCAACAUGAGGAUCACCCAUGUCGUCACCAGAUUAAACUGAGAAGGAGGAGAAA | – | – | 11.4 | 9.75 | –
3 | UAGGAACAUGAGGAUCACCCAUGUUAGGAUAUCGAGGUAUGGAUUAUCAUGCUGUAAGCGAGAAGGAACGUGUG | – | – | 30.8 | 29.6 | –
4 | CCCAACAUGAGGAUCACCCAUGUUCCGGGUCGAGGACCGGUACGGCCGCCACUCGGUAUGAUGGGUGUGCAGCGUAUCUGCACCA | – | – | – | – | apparent Kd (designed as: ON switch for tryptophan, no ligand): 38.5 nM; apparent Kd (ligand present: tryptophan, designed as: ON switch for tryptophan): 17.2 nM
5 | CGAGAAUAUACAGGAUAUGGCGGAACCCAUUACAUGAGGAUCACCCAUGUACCAUGGAAAAGAGUCCAGAAGGGUAGAAUCAAA | 8.1 | 6.19 | – | – | –
6 | CGGUGAUUCGUAGGAUAUGUAUGAAGCUAGAGAACAGAAGGACGUCGCUACAAAAUUCAAAAUUACAUGAGGAUCACCCAUGUA | 25.2 | 16.4 | – | – | –
7 | CUUAGGUGAGGAUAUCCUGAAUGGGUCGCUACCAGCCGUUCGGAGAAGGCACAUGAGGAUCACCCAUGUUUUGA | – | – | 34.6 | 25.5 | –
8 | AAAGAAAACGGAGGAUAUAGAAAUCCGAAUCCAAACCCGCCAACAUGAGGAUCACCCAUGUGCUUCUAGAAGGCCGAAUGCUAC | 19.8 | 17 | – | – | –
9 | CUUUACAUAUGUAUGUGGGUUACAUGAGGAUCACCCAUGUGAAGAAGGCUCACCUCAAGCGCAAGAGAGGAUAUUCACGGGUCC | – | – | 60.8 | 104 | –
10 | UUCAUUUAGGAGGAUAUUUAGGCAUGAGGGCUAAAAGAAGGCCUAACAUGAGGAUCACCCAUGUUUGGACUAGA | – | – | 5.51 | 7.4 | –
11 | UUGGUUGCAUAGAAGGUGAGAUAGGAUCUACAUGAGGAUCACCCAUGUGUUAUCCCAAUUAGAAUCAAGGAUAUAUUGGCUUAU | 19.1 | 15.7 | – | – | –
12 | AUCUUUGUAGGAUAUCCUGAGGCAAACAUGAGGAUCACCCAUGUCCCAAGAAUGACUAAAGGAGAAGGACACUCGG | – | – | 20.6 | 20.7 | –
13 | GCUACACAUGAGGAUCACCCAUGUAUGCAUAGACGAGGAUAUAGACCACCUCCCGGGAUACUAGAAGGCGUGAUAU | 19.3 | 10.3 | – | – | –
14 | AUUCAAAUAACAGGAUAUGACAUAAACUACGAAUCAGAAGGGUUACAUAAAUCAACAUGAGGAUCACCCAUGUAUACUCCACAA | 17.5 | 11.7 | – | – | –
15 | CCGCUCGGGACAUGAGGAUCACCCAUGUUACCUUGCCGUGAGAGAAGGGACACGGCCAGCUCAUGUCAGGAUAUCUCAGCGUAU | 48.3 | 12.4 | – | – | –
16 | GAUUACGGUCUAGGAUAUUGAUUGGCACAUGAGGAUCACCCAUGUCUGUGAGAUCAGCAUACAAGCAAGAAGGAGAUGCGGUCU | – | – | 10.6 | 10.9 | –
17 | UUUAGUAUCUUAGAUACCAGUUUUGGGUGCUGAACGUCUCACAUGAGGAUCACCCAUGUAAACCCUUGGCAGCUACAUACGUAAA | – | – | – | – | apparent Kd (designed as: OFF switch for theophylline, no ligand): 45.5 nM; apparent Kd (ligand present: theophylline, designed as: OFF switch for theophylline): 136 nM
18 | UCGAGUAAGGAGAAGGACUAAUGGACUCACAAAGUAGGAUAUCCUGAACAUGAGGAUCACCCAUGUUGAUGUAACAUGUACUGG | 118 | 80.1 | – | – | –
19 | ACGUUGCAGCAAGGAUAUUCGAGACUACUAGAAGAAGAAGGUGCCGUGCUCUUCACAUGAGGAUCACCCAUGUGGCGUUAAUUU | – | – | 9.11 | 8.35 | –
20 | AAAUCUAACGAGAAGGGAGUGGCCGGCCACUUAGCAGACAUGAGGAUCACCCAUGUGAAGAUCACUCAGGAUAUCGAUAAUCCA | 24.9 | 22.7 | – | – | –
21 | UUAUAUCUUUAGGAUAUGCUGUGUCGGCAACUAGCAGAAGGAAAGACAUGAGGAUCACCCAUGUUGGUGCGUUC | – | – | 58.8 | 249 | –
22 | UCGAUCAUGUAGAAGGCAUCAGAAACUGGGUGAUGAGGAUAUACGUUAAGACAUGAGGAUCACCCAUGUAAGCAUUGCAAACAC | 116 | 86.2 | – | – | –
23 | CGACUAACGUGAGGAUAUAGUCCGGAAAGACAUUUUCGUCAAGACAUGAGGAUCACCCAUGUCCUCUAGAAGGCACUCGGAACA | 45.1 | 30.5 | – | – | –
